Reference: ChEMBL document CHEMBL4190254, “Synthesis of sulfamoylbenzamide derivatives as HBV capsid assembly effector” (Eur J Med Chem, 2017)
Active and inactive are the calls of the source. The calls are words filed in the database; no cut-off is given here.

Key:
Hepatitis B virus [1] = assay: Antiviral activity against HBV infected in human HepAD38 cells assessed as reduction in viral replication by RT-PCR method; type: functional, organism-based
Outline: (§1)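 HBV DNA replication in HepAD38 cells was quantified by RT-PCR following an earlier published method, with data relative to the untreated control. EC50 (50% inhibition of HBV DNA replication) was derived by linear regression. Values are the mean ± SD of two or three replicates from 2 independent experiments.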

Core antigen = Core antigen (Hepatitis B virus, UniProt Q03732); assay: (§2) Inhibition of capsid in HBV infected in human HepAD38 cells assessed as reduction in tetracycline-induced cccDNA formation by measuring reduction in HBe antigen secretion after 14 days by ELISA; type: cell-based
Outline: (§3)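 HepAD38 cells, collagen-coated wells, DMEM/F12 with 10% heat-inactivated FBS. Tetracycline withdrawn 7 days to allow DNA synthesis and cccDNA formation; at day 7 tetracycline (0.3 μg/ml) plus compound re-added. Compound at 10 μM or 0.001–10 μM, medium and compound replenished every 5 days. Day-14 supernatant HBeAg by ELISA; EC50 by linear regression.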

[2] = molecular target: Core antigen (Hepatitis B virus) (UniProt Q03732); assay: as §2; type: cell-based; outline: as §3
[3] = molecular target: Core antigen (Hepatitis B virus) (UniProt Q03732); assay: Inhibition of capsid in HBV infected in human HepAD38 cells assessed as reduction in cccDNA formation by measuring reduction in HBe antigen secretion at 3 to 4 uM after 14 days by ELISA relative to control; type: cell-based; outline: as §3
Hepatitis B virus [4] = assay: Inhibition of HBV capsid cp149 assembly expressed in Escherichia coli BL21 assessed as spherical capsid aggregation in to clusters at 20 uM preincubated for 1 hr followed by NaCl stimulation measured after overnight incubation by uranyl acetate staining based electron microscopic method
Outline: (§4)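 Untagged HBV core residues 1–149 expressed in E. coli BL21 (1 mM IPTG, 16 °C overnight), purified as capsids, dissociated to dimers with 4 M urea in carbonate buffer pH 9.5; >95% pure. Dimers preincubated 1 hr with compound (20 μM), then capsid buffer added (final NaCl 300 mM, Cp149 monomer 10 μM); held 4 °C overnight; uranyl acetate negative-stain EM, single-blind.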

CCRF-CEM = assay: (§5) Cytotoxicity against human CEM cells by CellTiter 96 non-radioactive cell proliferation colorimetric assay; type: cell-based; conditions: ccrf-cem
Outline: (§6)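 A CellTiter 96 colorimetric cell proliferation read-out was used in primary human PBM cells, CEM, Vero and HepG2 cells. CC50 is the concentration that inhibits cell growth by 50%.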

Hepatitis B virus [5] = assay: Antiviral activity against HBV infected in human HepAD38 cells assessed as reduction in intracellular viral DNA level by RT-PCR method; type: functional, organism-based; outline: as §1
PBMC = assay: (§7) Cytotoxicity against human PBMC by CellTiter 96 non-radioactive cell proliferation colorimetric assay; type: cell-based; outline: as §6
Hepatitis B virus [6] = assay: Antiviral activity against HBV infected in human HepAD38 cells assessed as reduction in extracellular viral DNA level by RT-PCR method; type: functional, organism-based; outline: as §1
Vero = assay: (§8) Cytotoxicity against African green monkey Vero cells by CellTiter 96 non-radioactive cell proliferation colorimetric assay; type: cell-based; conditions: chlorocebus sabaeus, vero; outline: as §6
HepG2 = assay: Cytotoxicity against human HepG2 cells by CellTiter 96 non-radioactive cell proliferation colorimetric assay; type: cell-based; outline: as §6
[7] = molecular target: Core antigen (Hepatitis B virus) (UniProt Q03732); assay: Inhibition of capsid in HBV infected in human HepAD38 cells assessed as reduction in cccDNA formation by measuring reduction in HBe antigen secretion at 10 uM after 14 days by ELISA relative to control; type: cell-based; outline: as §3
Hepatitis B virus [8] = assay: Antiviral activity against HBV infected in human HepAD38 cells assessed as reduction in intracellular viral DNA level at 10 uM by RT-PCR method relative to control; type: functional; set-up: scale not given: the % may be the effect or the level left
Outline: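 HepAD38 cells; intracellular HBV DNA quantified by RT-PCR, expressed relative to untreated control; single-point inhibition given as percent at 10 μM, mean ± SD of two or three replicates from 2 independent experiments.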

[9] = as §5; type: cell-based, CCRF-CEM; conditions: CEM (CCRF-CEM) cells; outline: as §6
[10] = as §7; type: cell-based; outline: as §6
[11] = as §8; type: cell-based; conditions: chlorocebus sabaeus, Vero cells; outline: as §6
Hepatitis B virus [12] = assay: Antiviral activity against HBV infected in human HepDES19 cells assessed as reduction in viral replication; type: functional, organism-based
Hepatitis B virus [13] = assay: Inhibition of HBV capsid cp149 assembly expressed in Escherichia coli BL21 assessed as formation of disfigured circular assemblies at 20 uM preincubated for 1 hr followed by NaCl stimulation measured after overnight incubation by uranyl acetate staining based electron microscopic method; outline: as §4
Hepatitis B virus [14] = assay: Inhibition of HBV capsid cp149 assembly expressed in Escherichia coli BL21 at 20 uM preincubated for 1 hr followed by NaCl stimulation measured after overnight incubation by uranyl acetate staining based electron microscopic method; outline: as §4

Chain of Core antigen (Hepatitis B virus) (Q03732 as listed by the source): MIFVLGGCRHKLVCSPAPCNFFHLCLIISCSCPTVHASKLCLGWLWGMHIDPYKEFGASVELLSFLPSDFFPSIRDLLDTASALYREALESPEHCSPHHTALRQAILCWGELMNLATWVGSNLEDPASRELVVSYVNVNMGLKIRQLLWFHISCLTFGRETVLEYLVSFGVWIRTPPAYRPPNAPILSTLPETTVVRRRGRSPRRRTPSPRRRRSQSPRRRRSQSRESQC
Chain of Core antigen (Q03732 whole entry): as the sequence (Q03732 as listed by the source) above

Compound	EC50 (Hepatitis B virus [1]) [µM]	EC90 (Hepatitis B virus [1]) [µM]	EC50 (Core antigen) [µM]	EC90 [2] [µM]	inhibition [3] [%]	CC50 (CCRF-CEM) [µM]	EC50 (Hepatitis B virus [5]) [µM]	EC90 (Hepatitis B virus [5]) [µM]	CC50 (PBMC) [µM]	EC50 (Hepatitis B virus [6]) [µM]	EC90 (Hepatitis B virus [6]) [µM]	CC50 (Vero) [µM]	CC50 (HepG2) [µM]	further results
O=C(Nc1ccc(F)c(F)c1)c1cc(S(=O)(=O)N2CC(F)(F)C2)ccc1F	1.2	6.3	1	3.2	90	3.7	0.9	9.7	69.1	1.2	6.3	14.7	27	inhibition (Hepatitis B virus [4]): Active
Nc1ccn([C@@H]2CS[C@H](CO)O2)c(=O)n1 [LAMIVUDINE]	–	0.3	> 10	–	–	–	< 0.01	0.7	–	–	0.3	–	> 10	inhibition [7]: < 1%; Activity (Hepatitis B virus [8]): 74%; CC50 [9]: > 100 µM; CC50 [10]: > 100 µM; CC50 [11]: > 100 µM
O=C(Nc1ccc(F)c(F)c1)c1cc(S(=O)(=O)NC2CCCC2)ccc1F	0.8	7.8	1.3	4.6	90	14	0.6	4.3	15.6	0.8	7.8	32.7	37.1	EC50 (Hepatitis B virus [12]): 0.14 µM; inhibition (Hepatitis B virus [13]): Active
CC(C)(NC(=O)c1cccc(S(=O)(=O)NC2CCCC2)c1)c1ccc(F)c(F)c1	> 10	–	–	–	–	64	–	–	> 100	–	–	84.3	> 100	inhibition (Hepatitis B virus [14]): inactive
